Several values for one entry are separate records, joined by “and”; a condition that tells them apart may be missing. Equal entries are not always repeated. Where two headings read alike, the source gives them in different places. Blank lines part the entries; values can stand above or below the molecule they belong to.
Key:
[1] = system: EH domain of EHD1; assay: ITC of NPF peptides binding to EHD1 EH; parameters: species or system mouse; settings: ITC, 25 mM MOPS pH 7.0, 1 mM CaCl2
How it was run: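 Mouse EHD1 EH domain (V437–E534) expressed as a GST fusion, purified on glutathione resin and thrombin-cleaved on beads. Protein and peptides were dialysed at 4°C against 25 mM MOPS pH 7.0, 1 mM CaCl2, with KCl varied where applicable. ITC was run at 20°C unless stated (5–25°C), with 50–200 μM protein in the cell and peptide titrant 10-fold higher. Single-site fit gave Ka, n and ΔH; ΔG = −RTlnKa, and TΔS came from ΔG = ΔH − TΔS.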

[2] = biological target: Rsn5-NPF1 peptide (first NPF motif of Rabenosyn-5) (UniProt Q9H1K0); assay: ITC; settings: pH 7.0; 20 C; 0 mM KCl added; 1 mM CaCl2; 25 mM MOPS pH 7.0
Rsn5-NPF1 peptide (first NPF motif of Rabenosyn-5), sequence (Q9H1K0 whole entry, looked up, the tested form may be a part): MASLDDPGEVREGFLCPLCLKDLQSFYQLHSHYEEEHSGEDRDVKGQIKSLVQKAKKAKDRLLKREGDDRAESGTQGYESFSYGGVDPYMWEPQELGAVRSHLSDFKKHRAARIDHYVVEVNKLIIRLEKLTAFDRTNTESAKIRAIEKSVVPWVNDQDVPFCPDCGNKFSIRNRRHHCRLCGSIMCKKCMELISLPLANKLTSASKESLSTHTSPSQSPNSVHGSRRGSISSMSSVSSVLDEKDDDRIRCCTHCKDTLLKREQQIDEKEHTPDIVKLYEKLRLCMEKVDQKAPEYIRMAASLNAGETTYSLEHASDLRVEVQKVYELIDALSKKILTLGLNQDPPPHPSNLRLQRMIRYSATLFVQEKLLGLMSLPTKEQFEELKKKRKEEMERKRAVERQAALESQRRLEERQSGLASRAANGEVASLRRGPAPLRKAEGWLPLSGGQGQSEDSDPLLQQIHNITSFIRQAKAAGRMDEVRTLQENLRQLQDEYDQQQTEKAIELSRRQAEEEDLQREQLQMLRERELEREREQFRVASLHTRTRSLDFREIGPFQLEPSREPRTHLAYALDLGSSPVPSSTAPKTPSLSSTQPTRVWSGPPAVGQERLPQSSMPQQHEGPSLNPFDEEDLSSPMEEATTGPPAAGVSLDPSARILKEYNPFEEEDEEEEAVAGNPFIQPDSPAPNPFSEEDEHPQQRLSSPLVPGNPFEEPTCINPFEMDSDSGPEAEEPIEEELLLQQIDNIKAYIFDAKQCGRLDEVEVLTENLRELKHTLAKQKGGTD

[3] = biological target: Rsn5-NPF1 peptide (first NPF motif of Rabenosyn-5) (UniProt Q9H1K0); assay: ITC; settings: pH 7.0; 20 C; 0 mM KCl added; 1 mM CaCl2; 25 mM MOPS pH 7.0; remark: listed apart in the source
[4] = biological target: EH domain of EHD1 (mouse), residues V437 to E534 (mouse) (UniProt Q9WVK4)
[5] = biological target: T1, EH domain of Reps1; assay: ITC
T1 chain: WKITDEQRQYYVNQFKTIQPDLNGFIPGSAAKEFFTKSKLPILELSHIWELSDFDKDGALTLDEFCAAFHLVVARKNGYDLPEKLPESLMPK

[6] = biological target: T2, EH domain of EHD1 (mouse), residues V437 to E534 (mouse, UniProt Q9WVK4 437-534); assay: ITC
T2 sequence (looked up): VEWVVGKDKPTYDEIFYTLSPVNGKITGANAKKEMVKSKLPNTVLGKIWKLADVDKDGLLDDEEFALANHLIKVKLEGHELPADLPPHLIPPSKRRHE

[7] = biological target: T2, EH domain of EHD1 (mouse), residues …; assay: ITC; remark: listed apart in the source
[8] = biological target: T2, EH domain of EHD1 (mouse), residues …; assay: ITC; remark: listed apart in the source
[9] = biological target: T2, EH domain of EHD1 (mouse), residues …; assay: ITC; remark: listed apart in the source
[10] = biological target: T2, EH domain of EHD1 (mouse), residues …; assay: ITC; remark: listed apart in the source
[11] = biological target: T2, EH domain of EHD1 (mouse), residues …; assay: ITC; remark: listed apart in the source
[12] = biological target: T2, EH domain of EHD1 (mouse), residues …; assay: ITC; remark: listed apart in the source
[13] = biological target: T2, EH domain of EHD1 (mouse), residues …; assay: ITC; remark: listed apart in the source
[14] = biological target: T2, EH domain of EHD1 (mouse), residues …; assay: ITC; remark: listed apart in the source
[15] = biological target: T2, EH domain of EHD1 (mouse), residues …; assay: ITC; remark: listed apart in the source
[16] = biological target: T2, EH domain of EHD1 (mouse), residues …; assay: ITC; remark: listed apart in the source
[17] = biological target: T2, EH domain of EHD1 (mouse), residues …; assay: ITC; remark: listed apart in the source
[18] = biological target: T2, EH domain of EHD1 (mouse), residues …; assay: ITC; remark: listed apart in the source

Ka ([1]; 5.0 °C): 17800 M⁻¹
TΔS ([1]; 5.0 °C): -3.867 kcal/mol
ΔH ([1]; 5.0 °C): -9.279 kcal/mol
ΔS ([1]; 5.0 °C): −13.9 cal mol^−1 K^−1
Ka ([1]; 10.0 °C): 12800 M⁻¹
TΔS ([1]; 10.0 °C): -4.729 kcal/mol
ΔG ([1]; 10.0 °C): -5.316 kcal/mol
ΔH ([1]; 10.0 °C): -10.04 kcal/mol
ΔS ([1]; 10.0 °C): −16.7 cal mol^−1 K^−1
Ka ([1]; 15.0 °C): 9390 M⁻¹
TΔS ([1]; 15.0 °C): -5.562 kcal/mol
ΔG ([1]; 15.0 °C): -5.233 kcal/mol
ΔH ([1]; 15.0 °C): -10.79 kcal/mol
ΔS ([1]; 15.0 °C): −19.3 cal mol^−1 K^−1
TΔS ([1]; 20.0 °C): -6.802 kcal/mol
ΔG ([1]; 20.0 °C): -5.122 kcal/mol
ΔH ([1]; 20.0 °C): -11.92 kcal/mol
ΔS ([1]; 20.0 °C): −23.2 cal mol^−1 K^−1
Ka ([1]; 20 °C, KCl 75.0 mM): 6460 M⁻¹
TΔS ([1]; 20 °C, KCl 75.0 mM): -6.744 kcal/mol
ΔG ([1]; 20 °C, KCl 75.0 mM): -5.106 kcal/mol
ΔH ([1]; 20 °C, KCl 75.0 mM): -11.84 kcal/mol
ΔS ([1]; 20 °C, KCl 75.0 mM): −23.0 cal mol^−1 K^−1
Ka ([1]; 20 °C, KCl 150.0 mM): 6910 M⁻¹
TΔS ([1]; 20 °C, KCl 150.0 mM): -6.802 kcal/mol
ΔG ([1]; 20 °C, KCl 150.0 mM): -5.145 kcal/mol
ΔH ([1]; 20 °C, KCl 150.0 mM): -11.96 kcal/mol
ΔS ([1]; 20 °C, KCl 150.0 mM): −23.2 cal mol^−1 K^−1
Ka ([1]; 20 °C, KCl 300.0 mM): 7490 M⁻¹
TΔS ([1]; 20 °C, KCl 300.0 mM): -6.568 kcal/mol
ΔG ([1]; 20 °C, KCl 300.0 mM): -5.192 kcal/mol
ΔH ([1]; 20 °C, KCl 300.0 mM): -11.77 kcal/mol
ΔS ([1]; 20 °C, KCl 300.0 mM): −22.4 cal mol^−1 K^−1
Ka ([1]; 20 °C, KCl 450.0 mM): 7810 M⁻¹
TΔS ([1]; 20 °C, KCl 450.0 mM): -6.069 kcal/mol
ΔG ([1]; 20 °C, KCl 450.0 mM): -5.217 kcal/mol
ΔH ([1]; 20 °C, KCl 450.0 mM): -11.29 kcal/mol
ΔS ([1]; 20 °C, KCl 450.0 mM): −20.7 cal mol^−1 K^−1
Ka ([1]; 25.0 °C): 4700 M⁻¹
TΔS ([1]; 25.0 °C): -8.32 kcal/mol
ΔG ([1]; 25.0 °C): -5.005 kcal/mol
ΔH ([1]; 25.0 °C): -13.32 kcal/mol
ΔS ([1]; 25.0 °C): −27.9 cal mol^−1 K^−1
Molecule: Ac-YESTNPFTAK-NH2 [Rfp2-NPF2]

ΔH [2]: -11.3 kcal/mol
ΔH [3]: -11.3 kcal/mol
Molecule: EHD1 EH domain (EH domain-containing protein 1, C-terminal EH domain)

stoichiometry N [4]: 2
Molecule: Rabenosyn-5 peptide containing two NPF motifs

Ka [5]: 2000 M⁻¹
Ka [6]: 53000 M⁻¹
dH [6]: -10.5 kcal/mol
stoichiometry N [6]: 1.09
Ka [7]: 814000 M⁻¹ and 861000 M⁻¹
dH [7]: -11.3 kcal/mol
stoichiometry N [7]: 0.98 and 1.02
Ka [8]: 17800 M⁻¹
dH [8]: -10.4 kcal/mol
stoichiometry N [8]: 1.04
Ka [9]: 302000 M⁻¹
dH [9]: -10.4 kcal/mol
stoichiometry N [9]: 0.97
Ka [10]: 168000 M⁻¹
dH [10]: -10.4 kcal/mol
stoichiometry N [10]: 0.97
Ka [11]: 1.1e+06 M⁻¹
dH [11]: -10.4 kcal/mol
stoichiometry N [11]: 0.99
Ka [12]: 606000 M⁻¹
dH [12]: -11.9 kcal/mol
stoichiometry N [12]: 0.98
Ka [13]: 2.03e+06 M⁻¹
dH [13]: -8.99 kcal/mol
stoichiometry N [13]: 0.98
Ka [14]: 65000 M⁻¹
dH [14]: -10.5 kcal/mol
stoichiometry N [14]: 1.05
Ka [15]: 24800 M⁻¹
dH [15]: -10.3 kcal/mol
stoichiometry N [15]: 1.04
Ka [16]: 115000 M⁻¹
dH [16]: -10.3 kcal/mol
stoichiometry N [16]: 0.95
Ka [17]: 1.71e+06 M⁻¹
dH [17]: -9.68 kcal/mol
stoichiometry N [17]: 0.98
Ka [18]: 86500 M⁻¹
dH [18]: -10.9 kcal/mol
stoichiometry N [18]: 0.99
Molecule: Ac-GPSLNPFDEED-NH2 [Rsn5-NPF1, peptide of NPF1 of Rabenosyn-5 (Ac-GPSLNPFDEED-NH2)]

Ka [5]: 2000 M⁻¹
Ka [6]: 6910 M⁻¹
dH [6]: -12 kcal/mol
stoichiometry N [6]: 1.02
Ka [7]: 6640 M⁻¹ and 7030 M⁻¹
dH [7]: -11.9 kcal/mol and -11.8 kcal/mol
stoichiometry N [7]: 1.03 and 1.01
Ka [8]: 7810 M⁻¹
dH [8]: -11.3 kcal/mol
stoichiometry N [8]: 1.04
Ka [11]: 9390 M⁻¹
dH [11]: -10.8 kcal/mol
stoichiometry N [11]: 1.03
Ka [12]: 4700 M⁻¹
dH [12]: -13.3 kcal/mol
stoichiometry N [12]: 0.99
Ka [13]: 17800 M⁻¹
dH [13]: -9.28 kcal/mol
stoichiometry N [13]: 0.97
Ka [15]: 7490 M⁻¹
dH [15]: -11.8 kcal/mol
stoichiometry N [15]: 0.99
Ka [16]: 6460 M⁻¹
dH [16]: -11.8 kcal/mol
stoichiometry N [16]: 0.96
Ka [17]: 12800 M⁻¹
dH [17]: -10 kcal/mol
stoichiometry N [17]: 1.02
Molecule: Ac-YESTNPFTAK-NH2 [Rfp2-NPF2, peptide of NPF2 of Rab11-Fip2 (Ac-YESTNPFTAK-NH2)]
